In brackets after ≈: the same amount, converted by molar mass.
The molecules below were run on Escherichia coli (assay: Inhibition of Escherichia coli dihydroneopterin aldolase assessed as [14C]glycolaldehyde formation using [14C]neopterin substrate at 50 ug/ml by scintillation counting).
How it was run: (§1)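 Enzyme from E. coli B grown in corn steep liquor medium with methionine and glutamic acid, homogenized, cleared of debris and heat-treated. Substrate is 14C-neopterin with unlabeled neopterin, reduced by dithionite to dihydroneopterin in ammonium acetate pH 9.6 with EDTA and mercaptoethanol. Test pteridines are dithionite-reduced. Incubation runs 30 min at 37 °C in the dark and is stopped with Norit A in 2 N acetic acid. The supernatant is scintillation counted.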

Compound | inhibition [%]
Nc1nc2c(c(=O)[nH]1)N=C(C=O)CN2 | 75

These molecules were tested on Escherichia coli (assay: Inhibition of Escherichia coli dihydroneopterin aldolase assessed as [14C]glycolaldehyde formation using [14C]neopterin substrate by scintillation counting).
How it was run: as §1

Compound | ID50 [µg/mL]
CC1(C)Nc2nc(N)nc(O)c2N=C1CO | 1 (≈ 4.48 µM)
CCCCCCCCC1=Nc2c(O)nc(N)nc2NC1 | > 50
NC(=O)C1=Nc2c(O)nc(N)nc2NC1 | 5 (≈ 24 µM)
CC(C)C1=Nc2c(N)nc(N)nc2NC1C(C)C (stereo unspecified) | > 50
Nc1nc(O)c2c(n1)NCC(/C=N/O)=N2 | > 50
CC1=Nc2c(O)nc(N)nc2NC1 | > 50
Nc1nc(O)c2c(n1)NC(CO)C=N2 (stereo unspecified) | > 50
Nc1nc2c(c(=O)[nH]1)N=C(CO)CN2 | 30 (≈ 154 µM)
Nc1nc(O)c2c(n1)NCC=N2 | > 50
Nc1nc(O)c2c(n1)NCC(CCCc1ccccc1)=N2 | > 50
CCOC(OCC)C1=Nc2c(O)nc(N)nc2NC1 | > 50
Nc1nc(O)c2c(n1)NC(O)C(C(=O)O)=N2 (stereo unspecified) | > 50
OCC1=Nc2c(O)nc(S)nc2NC1 | > 50
Nc1nc(N)c2c(n1)NCC(CO)=N2 | > 50
Nc1nc(O)c2c(n1)NCC(C(=O)O)=N2 | > 50
